Converted amounts (≈) assume the structure as drawn.

A short description of series [1]: Cytotoxicity against human mock-infected MT4 cells after 4 days by MTT assay. In kind it is cell-based. A digest of the protocol:
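Mock-infected MT-4 cells were grown in HEPES-buffered RPMI-1640 with 10% heat-inactivated FCS and subcultured every 3–4 d. Viability was read by MTT at 7.5 mg/ml for 1 h at 37 °C, with formazan dissolved in acidified Triton X-100/isopropanol and read at A540 minus A690. CC50 is the concentration lowering OD540 of the mock-infected control by 50%.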
On the technique in general: Tetrazolium assays rely on reduction of a dye to a coloured formazan, in cell work by metabolically active cells.

The test system of series [2] is Human immunodeficiency virus 1. As to the kind of experiment: Antiviral activity against wild type HIV1 infected in human MT4 cells assessed as protection against virus-induced cytopathogenicity after 5 days by MTT assay. The settings on record: Human immunodeficiency virus 1, MT4, 120 h. Background: Damage to the host cells serves as the signal in cytopathic effect assays.

In series [1], `O=C(Cc1cc(=O)oc2cc(O)ccc12)Nc1nc2cc(Cl)c(F)cc2s1` displayed a cytotoxic concentration (CC50) at 96 h greater than 100 mg/L. For the same molecule, the EC50 in series [2] was 100 mg/L (≈ 247 µM).

Regarding `Cc1ccc2oc(=O)cc(CC(=O)Nc3nc4ccc(F)cc4s3)c2c1`, the cytotoxic concentration (CC50) at 96 h in series [1] was greater than 20 mg/L. Further, the 50% effective concentration (EC50) in series [2] was 20 mg/L (≈ 54.3 µM).

Regarding `Cc1ccc2c(CC(=O)Nc3nc4ccc(Cl)cc4s3)cc(=O)oc2c1`, the cytotoxic concentration (CC50) at 96 h in series [1] is greater than 44 mg/L. Further, the half-maximal effective concentration (EC50) in series [2] was found to be 44 mg/L (≈ 114 µM).

`O=C(Cc1cc(=O)oc2cc(O)ccc12)Nc1nc2ccc(Cl)cc2s1` came in with a CC50 at 96 h in series [1] greater than 7 mg/L. In series [2], the EC50 came out at 7 mg/L (≈ 18.1 µM).

In series [1], `Cc1ccc2oc(=O)cc(CC(=O)Nc3nc4ccc([N+](=O)[O-])cc4s3)c2c1` registered a CC50 at 96 h greater than 32 mg/L. Besides, the EC50 in series [2] was found to be 32 mg/L (≈ 80.9 µM).

On to `Cc1cc(C)c2oc(=O)cc(CC(=O)Nc3nc4cc(Cl)c(F)cc4s3)c2c1`, for which, in series [1], the CC50 at 96 h was greater than 16 mg/L. Besides, in series [2], the concentration for a half-maximal effect (EC50) was determined as 16 mg/L (≈ 38.4 µM).

In series [1], `Cc1ccc2c(CC(=O)Nc3nc4cc(Cl)c(F)cc4s3)cc(=O)oc2c1C` gave a CC50 at 96 h greater than 97 mg/L. Moreover, the EC50 in series [2] came out at 97 mg/L (≈ 233 µM).

As for `Cc1cccc2c(CC(=O)Nc3nc4ccc([N+](=O)[O-])cc4s3)cc(=O)oc12`, in series [1], the half-maximal cytotoxic concentration (CC50) at 96 h is greater than 12 mg/L. For the same molecule, the EC50 in series [2] came to 12 mg/L (≈ 30.3 µM).

For `Cc1ccc2c(CC(=O)Nc3nc4ccc([N+](=O)[O-])cc4s3)cc(=O)oc2c1C`, in series [1], the CC50 at 96 h is greater than 9 mg/L. In series [2], the EC50 amounted to 9 mg/L (≈ 22 µM).

Molecule `Cc1ccc2c(CC(=O)Nc3nc4ccc(Cl)cc4s3)cc(=O)oc2c1C` yielded a CC50 at 96 h in series [1] greater than 60 mg/L. Also, in series [2], the concentration for a half-maximal effect (EC50) came to 60 mg/L (≈ 150 µM).

In series [1], `Cc1cc(C)c2oc(=O)cc(CC(=O)Nc3nc4ccc(Cl)cc4s3)c2c1` gave a 50% cytotoxic concentration (CC50) at 96 h greater than 65 mg/L. Besides, the concentration giving a half-maximal response (EC50) in series [2] is 65 mg/L (≈ 163 µM).

In turn, `Cc1ccc2oc(=O)cc(CC(=O)Nc3nc4cc(Cl)c(F)cc4s3)c2c1` came in with a CC50 at 96 h in series [1] greater than 12 mg/L. Also, the half-maximal effective concentration (EC50) in series [2] came out at 12 mg/L (≈ 29.8 µM).

As for `O=C(Cc1cc(=O)oc2cc(O)ccc12)Nc1nc2ccc(F)cc2s1`, the CC50 at 96 h in series [1] was greater than 21 mg/L. In addition, the EC50 in series [2] was determined as 21 mg/L (≈ 56.7 µM).

On to `COc1ccc2nc(NC(=O)Cc3cc(=O)oc4c3ccc3ccccc34)sc2c1`, for which the 50% cytotoxic concentration (CC50) at 96 h in series [1] was greater than 100 mg/L. Besides, the EC50 in series [2] turned out to be 100 mg/L (≈ 240 µM).

`Cc1cn([C@H]2C[C@H](N=[N+]=[N-])[C@@H](CO)O2)c(=O)[nH]c1=O` [ZIDOVUDINE] showed a 50% cytotoxic concentration (CC50) at 96 h in series [1] of 65.4 mg/L (≈ 245 µM). In addition, the concentration giving a half-maximal response (EC50) in series [2] was 0.0012 mg/L (≈ 0.00449 µM).

Molecule `Cc1cc(C)c2oc(=O)cc(CC(=O)Nc3nc4ccc(F)cc4s3)c2c1` displayed a CC50 at 96 h in series [1] greater than 38 mg/L. Further, in series [2], the EC50 amounted to 38 mg/L (≈ 99.4 µM).

As to `Cc1ccc2c(CC(=O)Nc3nc4ccc([N+](=O)[O-])cc4s3)cc(=O)oc2c1`, in series [1], the CC50 at 96 h is greater than 49 mg/L. Besides, the EC50 in series [2] was found to be 49 mg/L (≈ 124 µM).

`Cc1cccc2c(CC(=O)Nc3nc4ccc(F)cc4s3)cc(=O)oc12` displayed a half-maximal cytotoxic concentration (CC50) at 96 h in series [1] greater than 100 mg/L. Moreover, in series [2], the EC50 amounted to 100 mg/L (≈ 271 µM).

In turn, `Cc1cc(C)c2oc(=O)cc(CC(=O)Nc3nc4ccc([N+](=O)[O-])cc4s3)c2c1` gave a CC50 at 96 h in series [1] greater than 100 mg/L. Moreover, in series [2], the EC50 was 100 mg/L (≈ 244 µM).

`COc1ccc2nc(NC(=O)Cc3cc(=O)oc4ccc5ccccc5c34)sc2c1`: the half-maximal cytotoxic concentration (CC50) at 96 h in series [1] is greater than 100 mg/L. The EC50 in series [2] stood at 100 mg/L (≈ 240 µM).

`Cc1ccc2c(CC(=O)Nc3nc4ccc(F)cc4s3)cc(=O)oc2c1C` yielded a cytotoxic concentration (CC50) at 96 h in series [1] greater than 24 mg/L. Also, in series [2], the half-maximal effective concentration (EC50) amounted to 24 mg/L (≈ 62.8 µM).

For the molecule `Cc1cccc2c(CC(=O)Nc3nc4ccc(Cl)cc4s3)cc(=O)oc12`, the CC50 at 96 h in series [1] was greater than 21 mg/L. Also, the EC50 in series [2] is 21 mg/L (≈ 54.6 µM).

Regarding `Cc1ccc2c(CC(=O)Nc3nc4cc(Cl)c(F)cc4s3)cc(=O)oc2c1`, in series [1], the 50% cytotoxic concentration (CC50) at 96 h was greater than 17 mg/L. Also, the concentration giving a half-maximal response (EC50) in series [2] turned out to be 17 mg/L (≈ 42.2 µM).

As for `Cc1ccc2oc(=O)cc(CC(=O)Nc3nc4ccc(Cl)cc4s3)c2c1`, in series [1], the half-maximal cytotoxic concentration (CC50) at 96 h is greater than 27 mg/L. Further, the EC50 in series [2] is 27 mg/L (≈ 70.2 µM).

As to `O=C(Cc1cc(=O)oc2cc(O)ccc12)Nc1nc2ccc([N+](=O)[O-])cc2s1`, the cytotoxic concentration (CC50) at 96 h in series [1] was greater than 8 mg/L. Also, the EC50 in series [2] came to 8 mg/L (≈ 20.1 µM).

Turning to `Cc1cccc2c(CC(=O)Nc3nc4cc(Cl)c(F)cc4s3)cc(=O)oc12`, the 50% cytotoxic concentration (CC50) at 96 h in series [1] was greater than 58 mg/L. Moreover, the EC50 in series [2] was 58 mg/L (≈ 144 µM).

Molecule `Cc1ccc2c(CC(=O)Nc3nc4ccc(F)cc4s3)cc(=O)oc2c1` returned a CC50 at 96 h in series [1] greater than 44 mg/L. Also, in series [2], the EC50 worked out at 44 mg/L (≈ 119 µM).

Usually CC50 stands for the concentration that lowers cell viability or growth by half. A low value points to greater toxicity to the cells. Broadly, the EC50 is the concentration at which the effect is half-maximal.
